Source: ChEMBL document CHEMBL4342502, “Synthesis and Antichlamydial Activity of Molecules Based on Dysregulators of Cylindrical Proteases” (J Med Chem, 2020)
Active and inactive are the calls of the source. No cut-off for these calls is given here.

Assays:
Type in all cases: functional, organism-based
Acinetobacter baumannii = assay: Antibacterial activity against Acinetobacter baumannii ATCC 19606 assessed as bacterial growth inhibition at 32 ug/ml measured after 16 hrs by broth microdilution method; conditions: ATCC 19606 = CIP 70.34 = JCM 6841
Staphylococcus aureus [1] = assay: Antibacterial activity against methicillin-resistant Staphylococcus aureus ATCC 43300 assessed as bacterial growth inhibition at 32 ug/ml measured after 16 hrs by broth microdilution method
Escherichia coli [2] = assay: Antibacterial activity against Escherichia coli K12 assessed as bacterial growth inhibition at 32 ug/ml measured after 16 hrs by broth microdilution method; conditions: K-12
Summary of the method: (§1)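 Broth microdilution in Mueller Hinton broth, triplicate. Direct colony suspension at 1.5 x 10^8 CFU/mL diluted to ~10^5 CFU/mL. Serial dilutions made from DMSO stocks at 1 mg/mL; vancomycin positive control, blank medium negative control. Incubated 16 h at optimum temperature. MIC is the lowest concentration without visible growth at 600 nm; mean of triplicate determinations.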

Chlamydia trachomatis = assay: Anti-chlamydial activity against Chlamydia trachomatis Serovar LGV-L2 infected in Hep2 cells assessed as inhibition of chlamydial inclusion at 50 ug/ml treated at 8 hrs post infection and measured at 24 hrs post-infection by immunofluorescence assay
Summary of the method: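 HEp-2 cells infected with C. trachomatis serovar L2. Compounds at 50 μg/mL added 8 hpi; inclusion number and size assessed by immunofluorescence at 24 hpi against untreated cells. Cell morphology and viability checked by phase-contrast microscopy.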

Escherichia coli [3] = assay: Antibacterial activity against Escherichia coli ATCC 25922 assessed as bacterial growth inhibition at 32 ug/ml measured after 16 hrs by broth microdilution method
Cryptococcus neoformans = assay: Antifungal activity against Cryptococcus neoformans var. grubii H99 ATCC […] as fungal growth inhibition at 32 ug/ml measured after 16 hrs by broth microdilution method; conditions: var. grubii H99 ATCC 208821
Klebsiella pneumoniae = assay: Antibacterial activity against Klebsiella pneumoniae ATCC 700603 assessed as bacterial growth inhibition at 32 ug/ml measured after 16 hrs by broth microdilution method
Staphylococcus aureus [4] = assay: Antibacterial activity against Staphylococcus aureus JE2 assessed as bacterial growth inhibition at 32 ug/ml measured after 16 hrs by broth microdilution method; summary of the method: as §1
Candida albicans = assay: Antifungal activity against Candida albicans ATCC 90028 assessed as fungal growth inhibition at 32 ug/ml measured after 16 hrs by broth microdilution method
Pseudomonas aeruginosa = assay: Antibacterial activity against Pseudomonas aeruginosa ATCC 27853 assessed as bacterial growth inhibition at 32 ug/ml measured after 16 hrs by broth microdilution method

SMILES | inhibition (Acinetobacter baumannii) | inhibition (Staphylococcus aureus [1]) | inhibition (Escherichia coli [2]) | inhibition (Chlamydia trachomatis) | inhibition (Escherichia coli [3]) | inhibition (Cryptococcus neoformans) | inhibition (Klebsiella pneumoniae) | inhibition (Staphylococcus aureus [4]) | inhibition (Candida albicans) | inhibition (Pseudomonas aeruginosa)
CC(C)(C(=O)N1CCN(Cc2ccc(F)cc2)CC1)S(=O)(=O)c1ccc(C(F)(F)F)cn1 | inactive | inactive | inactive | inactive | inactive | inactive | inactive | inactive | inactive | inactive
CC(C)(C(=O)NCCCc1ccccc1)S(=O)(=O)c1ccc(Cl)cn1 |  |  |  | Active |  |  |  |  |  | 
CC(C)(C(=O)NCCOc1ccccc1)S(=O)(=O)c1ccccc1 |  |  |  | inactive |  |  |  |  |  | 
CC(C)(C(=O)NCCOc1ccc(Cl)cc1)S(=O)(=O)c1ccccc1 | inactive | inactive | inactive | inactive | inactive | inactive | inactive | inactive | inactive | inactive
CC(C)(C(=O)N1CCN(c2ccccc2)CC1)S(=O)(=O)c1ccc(C(F)(F)F)cn1 | inactive | inactive | inactive | inactive | inactive | inactive | inactive | inactive | inactive | inactive
CC(C)(C(=O)N1CCN(c2ccccn2)CC1)S(=O)(=O)c1ccc(C(F)(F)F)cn1 | inactive | inactive | inactive | inactive | inactive | inactive | inactive | inactive | inactive | inactive
Cc1ccc(C)c(N2CCN(C(=O)C(C)S(=O)(=O)c3ccc(C(F)(F)F)cn3)CC2)c1 (configuration not stated) | inactive | inactive | inactive | inactive | inactive | inactive | inactive | inactive | inactive | inactive
CC(C)(C(=O)NCCOc1ccccc1Cl)S(=O)(=O)c1ccc(C(F)(F)F)cc1 | inactive | inactive | inactive | Active | inactive | inactive | inactive | inactive | inactive | inactive
Cc1ccc(C)c(N2CCN(C(=O)C(C)(C)S(=O)(=O)c3ccc(C(F)(F)F)cn3)CC2)c1 | inactive | inactive | inactive | Active | inactive | inactive | inactive | inactive | inactive | inactive
CC(C(=O)N1CCN(c2ccc(Cl)c(Cl)c2)CC1)S(=O)(=O)c1ccc(C(F)(F)F)cn1 (configuration not stated) | inactive | inactive | inactive | inactive | inactive | inactive | inactive | inactive | inactive | inactive
CC(C)(C(=O)NCCCc1ccccc1)S(=O)(=O)c1ccccn1 | inactive | inactive | inactive | inactive | inactive | inactive | inactive | inactive | inactive | inactive
CC(C)(C(=O)NCCSc1ccccc1)S(=O)(=O)c1ccc(C(F)(F)F)cn1 |  |  |  | inactive |  |  |  |  |  | 
Cc1ccccc1N1CCN(C(=O)C(C)S(=O)(=O)c2ccc(C(F)(F)F)cn2)CC1 (configuration not stated) | inactive | inactive | inactive | inactive | inactive | inactive | inactive | inactive | inactive | inactive
CC(C)(C(=O)NCCSc1ccccc1Cl)S(=O)(=O)c1ccc(C(F)(F)F)cc1 | inactive | inactive | inactive | Active | inactive | inactive | inactive | inactive | inactive | inactive
NCCCc1ccccc1 | inactive | inactive | inactive |  | inactive | inactive | inactive | inactive | inactive | inactive
CC(C)(C(=O)NCCOc1ccc(Cl)cc1)S(=O)(=O)c1ccc(C(F)(F)F)cc1 | inactive | inactive | inactive | inactive | inactive | inactive | inactive | inactive | inactive | inactive
CC(C(=O)NCCCc1ccccc1)S(=O)(=O)c1ccc(C(F)(F)F)cn1 (configuration not stated) | inactive | inactive | inactive | inactive | inactive | inactive | inactive | inactive | inactive | inactive
COc1cccc(N2CCN(C(=O)C(C)(C)S(=O)(=O)c3ccc(C(F)(F)F)cn3)CC2)c1 | inactive | inactive | inactive | Active | inactive | inactive | inactive | inactive | inactive | inactive
CC(C)(C(=O)NCCOc1ccc(Cl)cc1)S(=O)(=O)c1ccc(C(F)(F)F)cn1 | inactive | inactive | inactive | inactive | inactive | inactive | inactive | inactive | inactive | inactive
CC(C)(C(=O)NCCSc1ccc(Cl)cc1)S(=O)(=O)c1ccc(C(F)(F)F)cc1 | inactive | inactive | inactive | Active | inactive | inactive | inactive | inactive | inactive | inactive
